According to ChEMBL document CHEMBL5032538, “Studies on the Importance of the 7α-, and 12α- hydroxyl groups of N-Aryl-3α,7α,12α-trihydroxy-5β-cholan-24-amides on their Antigermination Activity Against a Hypervirulent Strain of Clostridioides (Clostridium) difficile” (Bioorg Med Chem, 2021):

The compounds below were run against Clostridioides difficile (assay: Inhibition of Taurocholate-induced spore germination in Clostridioides difficile 630 in presence of glycine measured every minute for 90 mins).
Type: functional

Work on `C[C@H](CCC(=O)Nc1cccc(S(=O)(=O)O)c1)[C@H]1CC[C@H]2[C@@H]3[C@H](O)C[C@@H]4C[C@H](O)CC[C@]4(C)[C@H]3C[C@H](O)[C@]12C` yielded a Ki of 50 µM.

Each compound was assayed on Clostridioides difficile (assay: Inhibition of Taurocholate-induced spore germination in Clostridioides difficile R20291 assessed as remaining germination activity at 125 uM in the presence of glycine measured every minute for 2 hrs relative to control).
Type: functional
How it was run: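 Spores purified on a HistoDenz gradient, heat-activated at 68°C for 30 min, washed, then diluted to OD580 1.0 in 100 mM sodium phosphate pH 6.0 with 5 mg/ml sodium bicarbonate. Compound at 125 μM final, in triplicate, with 6 mM taurocholate and 12 mM glycine. OD580 read every minute for 2 h and normalized to time zero. Percent germination given with standard deviation.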

Compared with `C[C@H](CCC(=O)Nc1ccccc1)[C@H]1CC[C@H]2[C@@H]3CC[C@@H]4C[C@H](O)CC[C@]4(C)[C@H]3C[C@H](O)[C@]12C`, `C[C@H](CCC(=O)Nc1cccc(F)c1)[C@H]1CC[C@H]2[C@@H]3CC[C@@H]4C[C@H](O)CC[C@]4(C)[C@H]3C[C@H](O)[C@]12C` is higher in Activity: 3% for the first, 59% for the second.

`C[C@H](CCC(=O)Nc1cccc(F)c1)[C@H]1CC[C@H]2[C@@H]3[C@@H](O)C[C@@H]4C[C@H](O)CC[C@]4(C)[C@H]3CC[C@]12C` and `C[C@H](CCC(=O)Nc1cccc(F)c1)[C@H]1CC[C@H]2[C@@H]3[C@H](O)C[C@@H]4C[C@H](O)CC[C@]4(C)[C@H]3CC[C@]12C` are the same in Activity: 100% for the first, 100% for the second.

Going from `COc1ccccc1NC(=O)CC[C@@H](C)[C@H]1CC[C@H]2[C@@H]3[C@H](O)C[C@@H]4C[C@H](O)CC[C@]4(C)[C@H]3CC[C@]12C` to `COc1ccccc1NC(=O)CC[C@@H](C)[C@H]1CC[C@H]2[C@@H]3[C@@H](O)C[C@@H]4C[C@H](O)CC[C@]4(C)[C@H]3CC[C@]12C`, the Activity rises from 31% to 100%.

`Cc1ccc(F)cc1NC(=O)CC[C@@H](C)[C@H]1CC[C@H]2[C@@H]3CC[C@@H]4C[C@H](O)CC[C@]4(C)[C@H]3CC[C@]12C` and `C[C@H](CCC(=O)Nc1cccc(F)c1)[C@H]1CC[C@H]2[C@@H]3CC[C@@H]4C[C@H](O)CC[C@]4(C)[C@H]3CC[C@]12C` are the same in Activity: 100% for the first, 100% for the second.

Compared with `C[C@H](CCC(=O)Nc1ccccc1)[C@H]1CC[C@H]2[C@@H]3[C@@H](O)C[C@@H]4C[C@H](O)CC[C@]4(C)[C@H]3CC[C@]12C`, `C[C@H](CCC(=O)Nc1ccccc1)[C@H]1CC[C@H]2[C@@H]3[C@H](O)C[C@@H]4C[C@H](O)CC[C@]4(C)[C@H]3CC[C@]12C` is lower in Activity: 57% for the first, 14% for the second.

Going from `Cc1ccc(F)cc1NC(=O)CC[C@@H](C)[C@H]1CC[C@H]2[C@@H]3CC[C@@H]4C[C@H](O)CC[C@]4(C)[C@H]3C[C@H](O)[C@]12C` to `COc1ccccc1NC(=O)CC[C@@H](C)[C@H]1CC[C@H]2[C@@H]3CC[C@@H]4C[C@H](O)CC[C@]4(C)[C@H]3C[C@H](O)[C@]12C`, the Activity falls from 65% to 0.4%.

First: Cc1ccc(F)cc1NC(=O)CC[C@@H](C)[C@H]1CC[C@H]2[C@@H]3[C@H](O)C[C@@H]4C[C@H](O)CC[C@]4(C)[C@H]3CC[C@]12C
Second: Cc1ccc(F)cc1NC(=O)CC[C@@H](C)[C@H]1CC[C@H]2[C@@H]3[C@@H](O)C[C@@H]4C[C@H](O)CC[C@]4(C)[C@H]3CC[C@]12C
The Activity of the first is lower: 66% for the first, 100% for the second.

`COc1ccccc1NC(=O)CC[C@@H](C)[C@H]1CC[C@H]2[C@@H]3CC[C@@H]4C[C@H](O)CC[C@]4(C)[C@H]3CC[C@]12C` and `C[C@H](CCC(=O)Nc1ccccc1)[C@H]1CC[C@H]2[C@@H]3CC[C@@H]4C[C@H](O)CC[C@]4(C)[C@H]3CC[C@]12C` are the same in Activity: 100% for the first, 100% for the second.

What follows are compounds tested on Clostridioides difficile (assay: Inhibition of Taurocholate-induced spore germination in Clostridioides difficile R20291 in the presence of glycine measured every minute for 2 hrs).
Type: functional
How it was run: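 HistoDenz-purified spores were heat-activated at 68°C for 30 min and set to OD580 1.0 in 100 mM sodium phosphate pH 6.0 with 5 mg/ml bicarbonate. They were incubated with varied analog concentrations plus 6 mM taurocholate and 12 mM glycine. OD580 was read each minute for 2 h and normalized to t0. IC50 came from extent of germination plotted against log concentration.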

Compared with `C[C@H](CCC(=O)Nc1ccccc1)[C@H]1CC[C@H]2[C@@H]3CC[C@@H]4C[C@H](O)CC[C@]4(C)[C@H]3C[C@H](O)[C@]12C`, `COc1ccccc1NC(=O)CC[C@@H](C)[C@H]1CC[C@H]2[C@@H]3CC[C@@H]4C[C@H](O)CC[C@]4(C)[C@H]3C[C@H](O)[C@]12C` is 1.8-fold higher in IC50: 1.3 µM for the first, 2.4 µM for the second.

First: COc1ccccc1NC(=O)CC[C@@H](C)[C@H]1CC[C@H]2[C@@H]3[C@H](O)C[C@@H]4C[C@H](O)CC[C@]4(C)[C@H]3CC[C@]12C
Second: C[C@H](CCC(=O)Nc1ccccc1)[C@H]1CC[C@H]2[C@@H]3[C@H](O)C[C@@H]4C[C@H](O)CC[C@]4(C)[C@H]3CC[C@]12C
The IC50 of the first is 1.5-fold higher: 6 µM for the first, 4 µM for the second.

These compounds were tested against Clostridioides difficile (assay: Inhibition of Taurocholate-induced spore germination in Clostridioides difficile UK1 at […] by spectrophotometric method).
Type: functional

Compared with `C[C@H](CCC(=O)O)[C@H]1CC[C@H]2[C@@H]3[C@H](O)C[C@@H]4C[C@H](O)CC[C@]4(C)[C@H]3CC[C@]12C` [CHENODIOL], `C[C@H](CCC(=O)O)[C@H]1CC[C@H]2[C@@H]3[C@@H](O)C[C@@H]4C[C@H](O)CC[C@]4(C)[C@H]3CC[C@]12C` [URSODIOL] is 1.8-fold lower in Ki: 378 µM for the first, 213 µM for the second.

Work on `C[C@H](CCC(=O)O)[C@H]1CC[C@H]2[C@@H]3CC[C@@H]4C[C@H](O)CC[C@]4(C)[C@H]3CC[C@]12C` [LITHOCHOLIC ACID] yielded a Ki of 104 µM.
